Measured values of several laboratories.
Each line is one published result; the experiments were not run side by side.

Structure (SMILES)	cell line	effect on	technique	time	measurement	value
CC[C@@H]1C=CC(=O)O[C@@H]1C[C@@H](O)[C@H](C)[C@H](OC)[C@@H](C)Cc1ccccc1	OVCAR-5	cell growth or viability	MTT	48 h	GI50	57.5 nM
C=CC(=O)N1CCC[C@@H](n2nc(-c3ccc(Oc4ccccc4)cc3)c3c(N)ncnc32)C1	Z-138	cell growth or viability	ATP luminescence	72 h	GI50	17200 nM
COc1ccc(S(=O)(=O)Nc2ccc3oc(-c4ccc(NC(=O)c5cccc(C)c5[N+](=O)[O-])cc4)nc3c2)cc1	DLD-1	colony formation	–	–	EC50	16000 nM
CC/C(=C(\c1ccccc1)c1ccc(OCCN(C)C)cc1)c1ccccc1	Capan-2	cell growth or viability	ATP luminescence	72 h	EC90	25800 nM
CC[C@@H]1C=CC(=O)O[C@@H]1C[C@@H](OC)[C@H](C)[C@H](OC)[C@@H](C)Cc1ccc(F)cc1	OVCAR-5	cell growth or viability	MTT	48 h	GI50	784 nM
CC#CC(=O)N1CC[C@@H](n2cc(-c3ccc(Oc4c(F)cccc4F)cc3)c3c(N)n[nH]c(=O)c32)C1	Granta-519	cell growth or viability	ATP luminescence	72 h	GI50	2690 nM
C[C@]12CC[C@@H]3c4ccc(O)cc4CC[C@H]3[C@@H]1CC[C@@H]2O	Capan-2	cell growth or viability	ATP luminescence	72 h	EC90	150000 nM
COc1cc(Nc2nccc(-c3cnn4nc(OC)ccc34)n2)cc(C(F)(F)F)c1	BEN	cell growth or viability	ATP luminescence	–	IC50	> 3000 nM
COc1ccc(-c2ccc(-c3ccc(C(=N)N)nc3)s2)cc1Cl	OVCAR-5	cell growth or viability	SRB	–	GI50	1860 nM
